ChEMBL document CHEMBL1137554, “Synthesis and biological evaluation of novel cytotoxic azanaphthoquinone annelated pyrrolo oximes” (Bioorg Med Chem Lett, 2007)
Calls of active or inactive are those of the source. No cut-off for these calls is given here.

Key:
NCI-H460 = assay: Cytotoxicity against NCIH460 cells after 48 hrs by XTT assay; assay type: functional, cell-based; conditions: for Activity: Homo sapiens
Method in brief: (§1)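 XTT tetrazolium proliferation assay with 48 h compound exposure. IC50 was obtained by nonlinear regression from at least two independent experiments and reported as mean ± standard deviation.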

SF-268 = assay: Cytotoxicity against SF268 cells after 48 hrs by XTT assay; assay type: functional, cell-based; conditions: for Activity: Homo sapiens; method in brief: as §1
SK-OV-3 = assay: Cytotoxicity against SKOV3 cells after 48 hrs by XTT assay; assay type: functional, cell-based; conditions: for Activity: Homo sapiens; method in brief: as §1
RKOp27 = assay: (§2) Cytotoxicity against RKOp27 cells after 48 hrs by XTT assay; assay type: functional, cell-based; conditions: Homo sapiens; method in brief: as §1
[1] = Cytotoxicity against KB/HeLa cells at 3.16 ug/ml after 48 hrs by XTT assay; assay type: functional; conditions: Homo sapiens
[2] = as §2; assay type: functional, cell-based, Homo sapiens; method in brief: as §1
[3] = Cytotoxicity against KB/HeLa cells after 48 hrs by XTT assay; assay type: functional, cell-based, Homo sapiens; method in brief: as §1
[4] = Cytotoxicity against multidrug resistant LT12 cells by XTT assay; assay type: functional, Rattus norvegicus; method in brief: as §1
[5] = Cytotoxicity against LT12 cells by XTT assay; assay type: functional, Rattus norvegicus; method in brief: as §1
P388 [6] = assay: Cytotoxicity against P388 cells by XTT assay; assay type: functional, Mus musculus; method in brief: as §1
P388 [7] = assay: Cytotoxicity against adriamycin-resistant P388 Cells by XTT assay; assay type: functional, Mus musculus; method in brief: as §1
L1210 [8] = assay: Cytotoxicity against L1210 cells by XTT assay; assay type: functional, Mus musculus; method in brief: as §1
L1210 [9] = assay: Cytotoxicity against vincristine-resistant L1210 cells by XTT assay; assay type: functional, Mus musculus; method in brief: as §1
U-937 [10] = assay: (§3) Effect on apoptosis in U937 cells assessed as increase in caspase 3 activation at <=10 uM after 24 hrs; assay type: functional, cell-based; conditions: Homo sapiens
Method in brief: (§4)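 U937 cells were treated for 24 h at up to 10 μM. Caspase 3/7 activity was then measured by cleavage of a DEVD rhodamine-110 substrate.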

[11] = Cell cycle arrest at G2/M phase in KB/HeLa cells after 24 hrs; assay type: functional, cell-based; conditions: Homo sapiens
Method in brief: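 KB/HeLa cells were exposed to several concentrations for 24 h alongside untreated reference cells. They were then stained with propidium iodide and analysed by flow cytometry for cell-cycle phase distribution.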

U-937 [12] = assay: as §3; assay type: functional, cell-based; conditions: Homo sapiens; method in brief: as §4; remark: listed apart in the source

| SMILES | Activity (NCI-H460) | Activity (SF-268) | Activity (SK-OV-3) | Activity (RKOp27) | inhibition at 3.16 µg/mL [1] | IC50 (NCI-H460) | IC50 (SF-268) | IC50 (SK-OV-3) | IC50 [2] | IC50 [3] | also measured |
| --- | --- | --- | --- | --- | --- | --- | --- | --- | --- | --- | --- |
| CN(C)CCn1cc2c(c1)/C(=N\O)c1ccncc1C2=O | inactive | inactive | inactive | inactive | < 50% |  |  |  |  |  |  |
| CN(C)CCn1ccc2c1C(=O)c1cnccc1C2=O |  |  |  |  |  | 3.84 µmol | 4.71 µmol | 13.87 µmol | 2.35 µmol | 11.04 µmol |  |
| CC(=O)O[C@H]1C(=O)[C@@]2(C)[C@H]([C@H](OC(=O)c3ccccc3)[C@]3(O)C[C@H](OC(=O)[C@H](O)[C@@H](NC(=O)c4ccccc4)c4ccccc4)C(C)=C1C3(C)C)[C@]1(OC(C)=O)CO[C@@H]1C[C@@H]2O [PACLITAXEL] |  |  |  |  |  |  |  |  |  |  | Activity [4]: 0.368 µM; Activity [5]: 0.005 µM; Activity (P388 [6]): 0.038 µM; Activity (P388 [7]): >3.4 µM; Activity (L1210 [8]): 0.052 µM; Activity (L1210 [9]): >3.4 µM |
| CN(C)CCn1cc2c(c1)C(=O)c1cnccc1C2=O | inactive | inactive |  | inactive | < 50% |  |  | Not Active |  |  |  |
| CN(C)CCn1cc2c(c1)/C(=N\OCCO)c1ccncc1C2=O | inactive | inactive | inactive | inactive | < 50% |  |  |  |  |  |  |
| CO/N=C1/c2ccncc2C(=O)c2c1ccn2CCN(C)C |  |  |  |  |  | 0.79 µmol | 2.43 µmol | 2.24 µmol | 1.16 µmol | 1.21 µmol |  |
| CN(C)CCn1ccc2c1C(=O)c1cnccc1/C2=N/O |  |  |  |  |  | > 12 µmol | > 12 µmol | > 12 µmol | > 12 µmol | > 12 µmol |  |
| CCOC(=O)CO/N=C1/c2ccncc2C(=O)c2c1ccn2CCN(C)C |  |  |  |  |  | > 12 µmol | > 12 µmol | > 12 µmol | > 12 µmol | > 12 µmol |  |
| CCOC(=O)CO/N=C1/c2ccncc2C(=O)c2cn(CCN(C)C)cc21 | inactive | inactive | inactive | inactive | < 50% |  |  |  |  |  |  |
| CN(C)CCO/N=C1/c2ccncc2C(=O)c2cn(CCN(C)C)cc21 | inactive | inactive | inactive | inactive | < 50% |  |  |  |  |  |  |
| CN(C)CCn1ccc2c1C(=O)c1cnccc1/C2=N/OCCO |  |  |  |  |  | 0.13 µmol | 1.39 µmol | 0.48 µmol | 0.17 µmol | 0.66 µmol | Activity (U-937 [10]): Active; Activity [4]: 0.16 µM; Activity [5]: 0.04 µM; Activity (P388 [6]): 0.02 µM; Activity (P388 [7]): 0.5 µM; Activity (L1210 [8]): 0.07 µM; Activity (L1210 [9]): 0.16 µM; Activity [11]: Active; Activity (U-937 [12]): Active |
| CN(C)CCO/N=C1/c2ccncc2C(=O)c2c1ccn2CCN(C)C |  |  |  |  |  | 0.23 µmol | 1.23 µmol | 0.94 µmol | 0.41 µmol | 0.67 µmol | Activity (U-937 [10]): Active; Activity [4]: 0.07 µM; Activity [5]: 0.03 µM; Activity (P388 [6]): 0.02 µM; Activity (P388 [7]): 0.4 µM; Activity (L1210 [8]): 0.05 µM; Activity (L1210 [9]): 0.11 µM; Activity [11]: Active; Activity (U-937 [12]): Active |
| CO/N=C1/c2ccncc2C(=O)c2cn(CCN(C)C)cc21 | inactive | inactive | inactive | inactive | < 50% |  |  |  |  |  |  |
| COc1cccc2c1C(=O)c1c(O)c3c(c(O)c1C2=O)C[C@@](O)(C(=O)CO)C[C@@H]3O[C@H]1C[C@H](N)[C@H](O)[C@H](C)O1 [DOXORUBICIN] |  |  |  |  |  |  |  |  |  |  | Activity [4]: >3.4 µM; Activity [5]: 0.031 µM; Activity (P388 [6]): 0.52 µM; Activity (P388 [7]): >3.4 µM; Activity (L1210 [8]): 0.221 µM; Activity (L1210 [9]): >3.4 µM |
